# Screens (PubChem BioAssay)
# TNAP act hi DEA: activators of human TNAP at high phosphate acceptor concentration | activation factor at 20 µM | purified TNAP, CDP-star luminescence, 1 M DEA, 30 min; active compounds read high; 0 = EDTA background, 1 = DMSO-only activity | 200,000 tested, under 10 active | P05186;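 active means activation factor at least 2 at 20 µM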
#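 Assay system: human TNAP; Input: enzyme diluted 1/800 final; Reagent: CDP-star luminogenic substrate at 100 µM final; Timing: 30 min, room temperature; Signal: luminescence; Evaluation: TNAP activation factor scaled between EDTA and DMSO control wells.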
# TNAP inh hiacc: inhibitors of human TNAP at high phosphate acceptor concentration. inhibition, % at 20 µM. purified TNAP, CDP-star luminescence, 1 M DEA. AID 1135. 200,000 compounds, 0.03% hits;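 active means over 50% inhibition of tissue-nonspecific alkaline phosphatase at 20 µM in the single-dose screen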;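 further: plate controls were DMSO wells for no effect and EDTA-quenched wells as full inhibition for full effect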
# NCF1 inh: blocks human p47phox regulatory protein of NADPH oxidases; P14598; p47phox/p22phox peptide binding, fluorescence polarization, 2 h; inhibition, % at 24.7 µM; 220,000 compounds, 0.53% hits; AID 1274;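 active means inhibition above about 30%, limit read from the data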;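 further: 0% = p47phox with labelled peptide and 100% = labelled peptide alone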
# Target sequence (P14598 whole entry, looked up): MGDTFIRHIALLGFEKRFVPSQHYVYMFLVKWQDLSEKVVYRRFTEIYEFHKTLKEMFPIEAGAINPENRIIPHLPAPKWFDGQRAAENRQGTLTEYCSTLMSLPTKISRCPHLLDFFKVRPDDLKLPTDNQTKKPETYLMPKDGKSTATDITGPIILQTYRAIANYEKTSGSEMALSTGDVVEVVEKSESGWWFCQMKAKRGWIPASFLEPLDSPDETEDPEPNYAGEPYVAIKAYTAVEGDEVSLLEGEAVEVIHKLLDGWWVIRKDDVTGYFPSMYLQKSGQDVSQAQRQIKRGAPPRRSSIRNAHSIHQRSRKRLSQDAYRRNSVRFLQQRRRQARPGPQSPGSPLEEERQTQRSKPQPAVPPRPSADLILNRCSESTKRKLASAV
# Insulin prom up: MIN6 insulin promoter up-regulation. z-score at 5 µM. 190,000 compounds, 0.3% hits. MIN6 insulin promoter-GFP reporter, high-content imaging; active compounds read high;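 active means z-score above 3 at 5 µM with at least 500 cells counted in the well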
# Autophagy HCS: autophagy modulation, high-content screen | MEF GFP-LC3 puncta imaging; test concentration mostly 10 µM | 190,000 compounds, 0.98% hits | calls only at 10 µM (by protocol);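 active means percentage of spot-positive cells more than 3 SD above its plate mean, without a fluorescence outlier flag or 80% toxicity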;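 further: spot-positive cell cutoff set from DMSO-treated cells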
# TNAP inh no acc: blocks human TNAP activity with no phosphate acceptor present. 200,000 compounds, 0.26% hits. inhibition, % at 20 µM. purified TNAP, CDP-star luminescence, 30 min. P05186. AID 1012;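 active means tissue-nonspecific alkaline phosphatase inhibition above about 50% at 20 µM in the single-dose screen, limit read from the data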;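 further: 0% = DMSO negative control and 100% = EDTA positive control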
# Starred values were filed as active, the others as inactive; i = inactive; ? = inconclusive; . = no result shown; + = active, no number. Rows were chosen to be rich in hits. Some 1.8% of all compounds tested hit in one or more screens of this group.
SMILES,TNAP act hi DEA,TNAP inh hiacc,NCF1 inh,Insulin prom up,Autophagy HCS,TNAP inh no acc
O=C(CSc1nnc(SCc2ccc(Cl)cc2)s1)N/N=C/c1c[nH]c2ccccc12,1,-3,43*,0.07,i,-17
COc1ccccc1NC(=O)CC(=O)CSc1nnc(-c2ccc(C)cc2)n1C,1,-1,-13,0.03,i,-6
NC(=O)C1(c2ccccc2)CCOCC1,1,0,-1,1.2,+,-4
CN1CCN(S(=O)(=O)c2ccc(-c3ccc(S(=O)(=O)N4CCN(C)CC4)cc3)cc2)CC1,1.1,-6,.,0.58,.,5
COc1ccccc1/C=C/C(=O)OCC(=O)Nc1cc(C(F)(F)F)ccc1N1CCOCC1,1,-1,-14,0.75,i,-11
CN1C(=CC=C2C=C(I)C(=O)C(I)=C2)C(C)(C)c2ccccc21,.,.,-240,-0.24,.,.
NNC(=O)C(Cc1c[nH]c2ccccc12)NC(=O)c1ccccc1 (stereo unspecified),.,.,6,-0.86,.,.
CCOc1ccc(-c2nnn(CC(=O)NCc3ccco3)n2)cc1OCC,1,-4,-9,0.5,i,-8
COc1ccc(OC)c(NC(=O)C(=O)NNC(=O)C23CC4CC(CC(C4)C2)C3)c1,.,.,-27,-0.48,.,.
Cc1ccc(-c2nc(NC(=O)CSc3cc(C)c4ccccc4n3)ns2)cc1,1,0,52*,1.8,i,-4
COc1ccc(-c2cc(C(F)(F)F)n3nc(C(=O)O)nc3n2)cc1,1.1,-5,65*,-0.15,.,-14
Cc1nn(-c2ccccc2)c2nc(C(Cl)(Cl)Cl)[nH]c(=O)c12,.,.,-13,1.4,.,.
CC(C)(C)c1nc(SCC(=O)c2ccccc2)c2ccccc2n1,1,2,-2,-1.5,+,-5
COc1ccc(Nc2nc(N)nc(CSc3n[nH]c(-c4ccccc4)n3)n2)cc1,1,-4,-7,0.99,i,81*
COc1ccc(CCNc2cc(N3CCN(C(=O)c4ccccc4F)CC3)ccc2[N+](=O)[O-])cc1OC,0.9,8,2,?,+,9
CC(C)Cc1nnc(NC(=O)CCC(=O)Nc2ccc(F)cc2)s1,1,-1,2,0.35,i,51*
CCS(=O)(=O)c1ccc2oc(SCC(=O)NC34CC5CC(CC(C5)C3)C4)nc2c1,1.1,-6,-5,.,i,-7
COc1ccc(Cn2c(SCc3ccc(C)cc3)nc3cc(OC)c(OC)cc3c2=N)cc1Cl,1,-1,35*,-0.78,i,-4
O=C(Nc1cccc(F)c1)NC1CC2CCCC(C1)N2C1CC1 (stereo unspecified),1.1,-6,-15,-0.73,i,-18
O=C1C=C(Nc2ccc(O)cc2)CC(c2ccco2)C1 (stereo unspecified),1,3,8,6.8*,i,-9
COC(=O)c1nc2ccc(N3CCOCC3)cc2c(C)c1C(=O)OC,1,-1,-6,-0.9,+,-16
COc1cc(C(=O)Nc2ccccc2C2COC(=O)C2=N)cc(OC)c1OC (stereo unspecified),1.1,-7,-3,-0.08,+,-12
CCc1nc(CN2CCCC(C(=O)c3ccc4c5c(cccc35)CC4)C2)c(C)[nH]1 (stereo unspecified),1.1,-6,-50,-2.1,+,-5
COc1cc(NC(=O)c2cc(Cl)ccc2Cl)ccc1-c1cc2ccccc2oc1=O,1,-5,-5,-0.24,+,-8
OCCN1CCN(CC(O)COc2ccc(C34CC5CC(CC(C5)C3)C4)cc2)CC1 (stereo unspecified),1,0,-6,-0.86,+,-6
SMILES,TNAP act hi DEA,TNAP inh hiacc,NCF1 inh,Insulin prom up,Autophagy HCS,TNAP inh no acc
CCCCCNC(=O)C(C#N)c1nc2ccccc2nc1N1CCCC1 (stereo unspecified),1,4,-80,0.37,+,0
Cc1ccc(C)c(S(=O)(=O)Nc2ccc(O)c(Sc3ncn[nH]3)c2)c1,.,.,-8,-0.06,.,.
Fc1ccc(C(Nc2ccccn2)c2c[nH]c3ccccc23)cc1 (stereo unspecified),1,-2,3,0.11,i,-21
O=C(NCc1ccccc1)C(c1ccc(F)cc1)N(Cc1ccc2c(c1)OCO2)C(=O)Cn1nnc(-c2cccs2)n1 (stereo unspecified),1,-3,0,.,i,-11
COc1ccc(CNc2nc3ccccc3n2Cc2ccc(Cl)cc2)cc1OC,1.1,-5,-2,-1.9,i,-8
N#Cc1ccc(CSc2nnc(NC(=O)c3ccc4ncsc4c3)s2)cc1,1,-4,-8,4.4*,i,4
Cc1ccc(NC(=O)/C=C/c2ccc3c(c2)OCO3)cc1S(=O)(=O)N1CCOCC1,1,0,-119,.,i,2
O=C(c1cc([N+](=O)[O-])ccc1N1CCCC1)N1CCCC1,0.9,8,-7,3.1*,i,6
CC(/C=N/NC(=O)c1cc(-c2cccn2C)n[nH]1)=C\c1ccccc1,.,.,-6,-0.02,.,.
Cc1nn(CC(=O)NCc2cc3ccccc3[nH]2)c(C)c1[N+](=O)[O-],1,-4,-5,.,i,-16
COc1ccc(/C=N/NC(=O)c2cc(C34CC5CC(CC(C5)C3)C4)[nH]n2)cc1O,1,3,-14,-0.05,i,94*
COCCCNCCCCOc1ccc(Br)cc1C,1.1,-8,41*,-0.41,i,-10
CCOC(=O)c1cc(CC)sc1NC(=O)c1ccc(N2CCOCC2)c([N+](=O)[O-])c1,1,-4,-14,-0.55,i,-2
O=C(CSc1nc2ccccc2c(=O)n1CCCN1CCOCC1)c1c[nH]c2ccccc12,1.1,-7,-15,.,+,-12
COc1ccccc1CNC(=O)Nc1cccs1,1,-3,-23,0.55,i,-9
COc1ccccc1/C=C1\SC(=S)N(CC(=O)Nc2nnc(C)s2)C1=O,1,2,-6,-0.58,i,-11
COc1cccc(/C=C/C(=O)OCC(=O)Nc2ccc(N3CCOCC3)cc2)c1OC,1,-3,3,-0.89,i,-8
COc1cccc(/C(O)=C/c2nc3ccc(C(=O)NCCc4cccc(C)c4)cc3[nH]c2=O)c1,0.9,13,-110,1.1,+,4
CCOc1ccc(-n2c(N)c(-c3nc4ccccc4n3C)c3nc4ccccc4nc32)cc1,1,2,13,0.08,+,3
Cc1ccc(Nc2nc(Oc3ccc(=O)[nH]n3)nc(N(C)C)n2)cc1,1,-4,-6,-0.26,+,1
O=S(=O)(Cc1ccc(Cl)cc1)c1ccccc1-c1nnc(-c2ccccc2)o1,1,-4,19,14*,i,-10
COc1c2ccoc2nc2c(OC)c(OCC(OC(C)=O)C(C)(C)O)ccc12 (stereo unspecified),1,-3,161*,0.26,i,-1
